Bioassay records from PubChem BioAssay.
ROMK primary = human ROMK K+ channel modulation, primary screen; P48048; Tet-inducible ROMK, thallium flux fluorescence; actives lie on both sides; B-score at 10 µM; 130,000 compounds, 2% hits; AID 1918;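 active = signal ratio slope over the read window, or its plate-corrected B-score, at least 3 SD from the plate mean, either direction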;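 note: B-score of the F/F0 ratio slope over 7 to 12 s after thallium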
Diaphorase inh = counter-screen for diaphorase-based assays: diaphorase inhibitors and chemical oxidizers | diaphorase resazurin-to-resorufin fluorescence, NADH, 16 min; bacterial (C. kluyveri) enzyme, not human | 190,000 compounds, 0.69% hits | inhibition, % at 20 µM | AID 1217;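 active = primary screen inhibition at 20 µM above a set limit, cut at about 50% in these data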;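 note: plate controls were DMSO with full reaction for no effect and wells lacking NADH for full effect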
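Detection: fluorescence of resorufin formed from resazurin, Ex 544/Em 590 nm; test system: Clostridium kluyveri diaphorase enzyme; amount: 0.14 U/mL diaphorase, enzyme working solution; times: 16-min room-temperature incubation before reading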
Lmaj promast = Leishmania major promastigote growth inhibition. Leishmania major promastigotes, resazurin fluorescence viability. inhibition, % at 10 µM. 200,000 compounds, 9% hits; in the data active = inhibition above about 50%;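 note: promastigotes grown with compound for 44 hours at 28 °C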
WT yeast gro inh = growth inhibition of WT yeast, mitochondrial fusion screen; mitochondrial fusion phenotypic screen, WT strain; inhibition, % at 10 µM; 190,000 compounds, 2.1% hits; AID 1362; in the data active = inhibition above about 58%; tested in S. cerevisiae
Diaphorase act = diaphorase activation or chemical reduction counter-screen. 190,000 compounds, 0.005% hits. Diaphorase/resazurin coupled assay, resorufin fluorescence, 16 min; hits give high values; 1 = vehicle wells, 0 = NADH-free wells. activation factor at 20 µM;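 active = diaphorase activity raised at least twofold by the compound at 20 µM; inactive = activation factor below 2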
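Assay system: bacterial diaphorase enzyme (C. kluyveri) / Input: enzyme 0.07 U/mL final / Medium: 50 mM HEPES pH 7.4 with 4.542 mM MgCl2, 0.005% Tween 20 / Doses: single compound dose of 20 µM, 1% DMSO final / Incubation: 16 min enzyme reaction, ambient temperature / Signal: fluorescence, excitation 544 nm and emission 590 nm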
KCC2 mod = KCC2 (human) Cl- transport modulation; B-score of Tl+ flux slope (higher = more flux/activation; lower = inhibition) at 10 µM; 190,000 compounds, 2.2% hits; KCC2 cells, thallium flux FluoZin-2 fluorescence;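 active = thallium flux slope and its plate-corrected score both differing from the plate sample mean at a set confidence after two filtering rounds, in either direction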;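 note: slope of fluorescence scaled to starting intensity during 10 to 20 s after thallium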
Active calls of the source: *; / = no result given. Hits are enriched below; roughly 12% of the tested compounds scored in any of these assays.

SMILES	ROMK primary	Diaphorase inh	Lmaj promast	WT yeast gro inh	Diaphorase act	KCC2 mod
CCOc1cc(CNc2ccc3cn[nH]c3c2)ccc1OC	0.65	57*	79*	-8	0.4	0.09
COc1ccc(N2CCN(c3cc(C)c4ccc(C)cc4n3)CC2)cc1	0.25	7	-4	24	0.9	/
Cc1cc2ccccc2n1CCNC(=O)c1ccc(Br)o1	/	19	-3	10	0.8	0.083
CCN1CCC(CNCc2cn(-c3ccc(OC)cc3)nc2-c2ccccc2Cl)C1 (stereo not given)	-3.2	-48	101*	5	1.5	1.4
Cc1ccc2cc3c(N)c4c(C)ccc(C)c4nc3nc2c1	-2.7	-16	100*	33	1.2	0.52
O=C(CN1C(=O)c2cccc3cccc1c23)Nc1ccccc1C(=O)NCc1ccco1	/	/	82*	-86	/	/
CC(C)NC(=O)c1ccccc1NC(=O)C1COc2ccccc2O1 (stereo not given)	-0.14	24	55*	2	0.8	0.53
Cc1cc(C)c(OCCCCN(C)C)c(Br)c1	1.6	19	85*	8	0.8	-0.01
CN(C)c1nc(N)c2ncc(=S)[nH]c2n1	-0.072	52*	-7	-6	0.5	0.34
Cc1cc(CNC(=O)C(C)Cc2ccccc2)nn1C (stereo not given)	-0.18	11	-2	18	0.9	-0.25
Cc1nc(CSc2ccc(Cl)cc2)cc(N2CC(C)OC(C)C2)n1 (stereo not given)	-0.1	19	4	8	0.8	0.017
COc1ccc(/C=N/Nc2nc(N3CCCCC3)nc(N3CCCCC3)n2)cc1[N+](=O)[O-]	-0.14	20	96*	37	0.8	-0.76
CC(C)C(=O)N1CCN(c2ccc(NC(=O)c3ccc([N+](=O)[O-])o3)cc2Cl)CC1	-0.29	14	101*	94*	0.9	0.66
O=C(NCCCN1CCN(c2cccc(Cl)c2)CC1)C1(S(=O)(=O)c2ccc(Cl)cc2)CC1	/	0	100*	0	1	0.13
O=C(Cc1ccc(-n2c(=S)[nH]c3ccccc3c2=O)cc1)N1CCN(c2ccccc2)CC1	/	38	15	-6	0.6	-0.32
CCN1C(=O)/C(=C/c2nc3ccccc3c(=O)[nH]2)c2ccccc21	-0.56	11	99*	-2	0.9	0.12
COc1cccc(CN(C)Cc2nc(Cc3ccccc3Cl)no2)c1	-0.23	31	3	1	0.7	-0.52
COc1ccc(N(C(=O)C(C)C)S(=O)(=O)c2cccs2)cc1	0.3	3	80*	-6	1	-0.63
Cc1onc(-c2c(F)cccc2Cl)c1C(=O)OCC(=O)NC(c1ccccc1)c1ccccc1	-0.63	23	11	2	0.8	0.021
Cc1nnc(SC2CC(=O)N(c3ccccc3)C2=O)s1 (stereo not given)	/	-8	0	11	1.1	-1.1
N/C(=N\OC(=O)Cc1ccc(-c2ccccc2)cc1)c1ccccn1	-0.0096	23	-3	62*	0.8	1
Cc1nc(N2CCCCC2C)c2c(C)c(C(=O)Nc3cccc(C(F)(F)F)c3)sc2n1 (stereo not given)	0.8	22	67*	68*	0.8	1.7
O=C(NC1CCCCC1)C(c1ccccc1)N(Cc1ccc2c(c1)OCO2)C(=O)c1cnsn1 (stereo not given)	-2.4*	15	35	17	0.9	0.13
Cc1ccc(S(=O)(=O)NN2C(=O)/C(=C/c3cccn3C)SC2=S)cc1	-0.84	22	-2	51	0.8	-0.88
COc1ccccc1N1CCN(C(=O)COc2cc(C)cc(C)c2)CC1	-0.38	2	8	5	1	-1.2
SMILES	ROMK primary	Diaphorase inh	Lmaj promast	WT yeast gro inh	Diaphorase act	KCC2 mod
COc1ccc(C(=O)COC(=O)C2CCCN2C(=O)C23CC4CC(CC(C4)C2)C3)cc1 (stereo not given)	/	8	55*	-6	0.9	-1
Cc1ccc2c(c1)c1c(n2CC(O)CNC2CCCC2)CCCC1 (stereo not given)	-1.8	/	/	/	/	0.061
CCC(CC)C(=O)Nc1cc(C(=O)NCCc2ccccc2)ccc1Cl	-0.099	11	2	-22	0.9	-0.92
O=C(NC1CC(=O)c2sccc21)c1ccc(Cl)cc1Cl (stereo not given)	-0.48	-10	-8	-2	1.1	-0.43
C=CCn1c(SCc2nc(N)nc(N3CCCCC3)n2)nnc1-c1ccco1	-0.068	18	2	6	0.8	-0.015
CCC(C)Sc1nc2c(c(=O)n1C)SC(C)C2 (stereo not given)	/	15	-2	61*	0.9	-1.1
Cc1ccc(-c2cc(C(F)F)n3ncc(C(=O)Nc4c(C)nn(Cc5ccccc5Cl)c4C)c3n2)cc1	/	9	57*	76*	0.9	/
